Experimental data as given in ChEMBL document CHEMBL1909618, “Non-steroidal dissociated glucocorticoid agonists: indoles as A-ring mimetics and function-regulating pharmacophores” (Bioorg Med Chem Lett, 2011).

Key:
[1] = molecular target: T1, Glucocorticoid receptor (Homo sapiens) (UniProt P04150); assay: Agonist activity at glucocorticoid receptor in HFF assessed as inhibition of IL1-induced IL-6 production after 18 to 24 hrs relative to Dexamethasone; format: functional
T1 sequence (whole entry): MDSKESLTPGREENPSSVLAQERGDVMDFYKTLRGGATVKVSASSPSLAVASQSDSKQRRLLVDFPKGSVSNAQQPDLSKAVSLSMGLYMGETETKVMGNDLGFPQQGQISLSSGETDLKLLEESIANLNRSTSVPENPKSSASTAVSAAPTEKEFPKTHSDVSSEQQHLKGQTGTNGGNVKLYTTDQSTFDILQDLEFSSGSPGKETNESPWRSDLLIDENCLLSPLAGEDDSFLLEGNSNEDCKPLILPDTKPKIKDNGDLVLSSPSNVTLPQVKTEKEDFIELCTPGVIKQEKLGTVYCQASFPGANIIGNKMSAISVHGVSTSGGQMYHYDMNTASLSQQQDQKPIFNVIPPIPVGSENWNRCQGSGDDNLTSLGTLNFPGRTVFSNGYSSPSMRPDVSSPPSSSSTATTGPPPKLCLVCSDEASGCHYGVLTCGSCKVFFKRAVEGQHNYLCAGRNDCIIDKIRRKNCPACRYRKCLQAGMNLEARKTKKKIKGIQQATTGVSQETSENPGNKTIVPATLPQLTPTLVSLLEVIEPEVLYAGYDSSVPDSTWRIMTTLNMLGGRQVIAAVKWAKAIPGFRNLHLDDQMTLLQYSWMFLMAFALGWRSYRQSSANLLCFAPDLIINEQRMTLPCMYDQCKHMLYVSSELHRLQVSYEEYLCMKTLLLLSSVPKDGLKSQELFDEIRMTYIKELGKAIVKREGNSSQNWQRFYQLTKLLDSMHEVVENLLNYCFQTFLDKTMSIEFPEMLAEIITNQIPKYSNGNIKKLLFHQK
Method in brief: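 Human foreskin fibroblasts stimulated with IL-1 (1 ng/mL) in the presence of test compound, incubated at 37 °C for 18–24 h. IL-6 in the culture medium was quantified by electrochemiluminescence, DELFIA or ELISA. IC50 and % maximal efficacy were reported.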

Glucocorticoid receptor [2] = molecular target: T2, Glucocorticoid receptor (Homo sapiens, UniProt P04150); assay: Transactivation activity of glucocorticoid receptor in HFF assessed as induction of aromatase activity by measuring beta-estradiol activity after 18 to 24 hrs by ELISA; details: read-out: EC50
T2 sequence (P04150 whole entry): T1 sequence (whole entry)

[3] = molecular target: T1, Glucocorticoid receptor (Homo sapiens); assay: Transactivation activity of glucocorticoid receptor in HFF assessed as induction of aromatase activity by measuring beta-estradiol activity after 18 to 24 hrs by ELISA relative to Dexamethasone
Mus musculus = assay: Antiinflammatory activity in mouse plasma assessed as inhibition of LPS-induced TNFalpha production at 10 mg/kg, po administered 1 hr before LPS challenge measured after 1 hr; format: functional
Method in brief: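 Mice received compound orally in Cremophor RH 1 h before LPS challenge. Plasma TNF-α was measured 1 h after challenge. n = 8 per group; doses were 3 and 10 mg/kg.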

Glucocorticoid receptor [4] = molecular target: T2, Glucocorticoid receptor; assay: Displacement of tetramethylrhodamine-labeled Dexamethasone from human recombinant glucocorticoid receptor expressed in baculovirus infected insect cells by fluorescence polarization assay
[5] = molecular target: T3, Mineralocorticoid receptor (Homo sapiens, UniProt P08235); assay: Displacement of tetramethylrhodamine-labeled Dexamethasone from human recombinant mineralocorticoid receptor expressed in baculovirus infected insect cells by fluorescence polarization assay
T3 sequence (P08235 whole entry): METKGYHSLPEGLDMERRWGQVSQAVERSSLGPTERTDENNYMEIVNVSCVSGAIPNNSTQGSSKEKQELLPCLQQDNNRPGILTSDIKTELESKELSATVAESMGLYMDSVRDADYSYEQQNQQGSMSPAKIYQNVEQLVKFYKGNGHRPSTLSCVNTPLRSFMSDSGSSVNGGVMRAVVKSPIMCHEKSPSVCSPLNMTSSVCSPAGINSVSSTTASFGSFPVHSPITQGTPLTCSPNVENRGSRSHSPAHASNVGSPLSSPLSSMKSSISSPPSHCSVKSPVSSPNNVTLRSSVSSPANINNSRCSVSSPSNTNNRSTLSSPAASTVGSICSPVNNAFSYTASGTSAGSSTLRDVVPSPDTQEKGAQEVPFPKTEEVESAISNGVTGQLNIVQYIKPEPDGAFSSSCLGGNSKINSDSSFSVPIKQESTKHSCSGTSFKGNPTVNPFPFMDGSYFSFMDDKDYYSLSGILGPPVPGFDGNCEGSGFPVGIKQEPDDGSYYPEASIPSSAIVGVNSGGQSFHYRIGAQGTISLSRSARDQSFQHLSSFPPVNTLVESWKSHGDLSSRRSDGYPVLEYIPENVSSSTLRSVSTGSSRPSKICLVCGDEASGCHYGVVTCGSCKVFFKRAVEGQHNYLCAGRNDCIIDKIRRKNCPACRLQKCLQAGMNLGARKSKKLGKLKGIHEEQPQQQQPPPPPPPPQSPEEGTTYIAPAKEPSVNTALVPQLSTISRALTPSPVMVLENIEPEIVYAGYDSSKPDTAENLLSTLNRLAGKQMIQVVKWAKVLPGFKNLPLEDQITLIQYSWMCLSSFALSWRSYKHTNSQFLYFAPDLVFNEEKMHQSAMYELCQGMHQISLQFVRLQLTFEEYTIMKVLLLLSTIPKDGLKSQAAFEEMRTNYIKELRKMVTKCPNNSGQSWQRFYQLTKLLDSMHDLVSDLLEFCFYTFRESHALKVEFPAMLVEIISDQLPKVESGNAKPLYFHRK
Method in brief: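 Fluorescence polarization competition assays with recombinant human receptors in lysates of baculovirus-infected insect cells. Reactions contained 1% DMSO and ran 1 h at room temperature.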

Glucocorticoid receptor [6] = molecular target: T2, Glucocorticoid receptor; assay: Agonist activity at glucocorticoid receptor in HFF assessed as inhibition of IL1-induced IL-6 production after 18 to 24 hrs; format: functional

Row | SMILES | Efficacy [1] [%] | EC50 (Glucocorticoid receptor [2]) [nM] | Efficacy [3] [%] | inhibition in vivo at 10 mg/kg (Mus musculus) [%] | IC50 (Glucocorticoid receptor [4]) [nM] | IC50 [5] [nM] | IC50 (Glucocorticoid receptor [6]) [nM]
1 | COc1ccc(F)cc1C(C)(C)C[C@@](O)(Cc1cc2ccccc2[nH]1)C(F)(F)F | 87 | 18 | 98 | 35 | 10 | 190 | 6
2 | CC(C)(C[C@@](O)(Cc1cc2ccc(C#N)cc2[nH]1)C(F)(F)F)c1cc(S(C)(=O)=O)cc2c1OCC2 | 88 | 120 | 74 | 88 | 2 | 230 | 28
